Source: ChEMBL document CHEMBL1152866, “Modulation of gene expression via disruption of NF-kappaB signaling by a bacterial small molecule” (Science, 2008)
The source made the active and inactive calls. The rule behind the calls is not given here.

Assays:
BMDM [1] = experiment: Inhibition of heat-killed Staphylococcus aureus-induced MCP-1 mRNA expression in mouse BMDM by Northern blot analysis; assay type: functional, cell-based
Macrophage [2] = experiment: Inhibition of LPS-induced IP-10 mRNA expression in mouse alveolar macrophages after 90 mins by Northern blot analysis; assay type: functional, cell-based
[3] = biological target: T1, Inhibitor of nuclear factor kappa-B kinase subunit alpha (Homo sapiens) (UniProt O15111); experiment: Inhibition of LPS-induced IkappaBalpha phosphorylation in human THP1 cells measured up to 120 mins by Western blot analysis; assay type: cell-based; conditions: THP-1
T1 sequence (whole entry): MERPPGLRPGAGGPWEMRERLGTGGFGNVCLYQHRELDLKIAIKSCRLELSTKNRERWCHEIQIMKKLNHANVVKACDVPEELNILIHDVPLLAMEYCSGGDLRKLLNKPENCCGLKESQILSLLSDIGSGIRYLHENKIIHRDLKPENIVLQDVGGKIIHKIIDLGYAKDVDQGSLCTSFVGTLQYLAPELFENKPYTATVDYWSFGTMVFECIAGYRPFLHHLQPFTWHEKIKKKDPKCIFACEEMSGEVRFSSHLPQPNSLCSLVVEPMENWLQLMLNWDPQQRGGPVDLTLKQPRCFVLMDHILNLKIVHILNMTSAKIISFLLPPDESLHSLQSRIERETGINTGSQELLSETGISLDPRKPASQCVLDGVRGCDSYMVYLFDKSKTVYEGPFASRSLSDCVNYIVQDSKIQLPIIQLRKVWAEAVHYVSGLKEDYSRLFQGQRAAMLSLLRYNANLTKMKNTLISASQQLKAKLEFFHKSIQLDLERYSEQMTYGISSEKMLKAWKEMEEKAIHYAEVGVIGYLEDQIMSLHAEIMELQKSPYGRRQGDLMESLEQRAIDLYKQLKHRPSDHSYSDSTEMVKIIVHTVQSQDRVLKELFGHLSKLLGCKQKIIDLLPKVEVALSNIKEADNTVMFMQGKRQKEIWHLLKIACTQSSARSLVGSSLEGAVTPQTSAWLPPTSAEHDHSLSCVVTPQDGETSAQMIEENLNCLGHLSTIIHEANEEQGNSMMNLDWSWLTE

[4] = biological target: T2, MAP kinase p38 (Mus musculus) (UniProt P47811+O08911+Q9WUI1+Q9Z1B7); experiment: Inhibition of LPS-induced p38 phosphorylation in mouse BMDM measured up to 120 mins by Western blot analysis
Mus musculus [5] = species: Mus musculus; experiment: Effect on IKK activity in LPS-induced mouse BMDM assessed as induction of phosphorylation of p38 treated 2 hrs after LPS challenge measured up to 120 mins by immunoblot analysis
Epithelial cell = experiment: Inhibition of TNF-induced RelA expression in human bronchial epithelial cells up to 120 mins by Western blot analysis; assay type: functional, cell-based
Macrophage [6] = experiment: Inhibition of LPS-induced TNF mRNA expression in mouse alveolar macrophages after 90 mins by Northern blot analysis; assay type: functional, cell-based
BMDM [7] = experiment: Inhibition of LPS-induced IkBbeta protein level in mouse BMDM treated 2 hrs after LPS challenge measured up to 120 mins by Western blot analysis; assay type: functional, cell-based
MEF [8] = experiment: Effect on TNF-induced RANTES mRNA expression in MEF by Northern blot analysis; assay type: functional, cell-based; conditions: Mus musculus
Macrophage [9] = experiment: Inhibition of LPS-induced c-jun mRNA expression in mouse alveolar macrophages after 90 mins by Northern blot analysis; assay type: functional, cell-based
[10] = biological target: T1, Inhibitor of nuclear factor kappa-B kinase subunit alpha (Homo sapiens); experiment: Inhibition of IkappaBalpha phosphorylation in human bronchial epithelial cells assessed after 2 hrs by Western blot analysis; assay type: cell-based; conditions: Epithelial cell
How it was run: (§1)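 WI38 lung fibroblasts and bronchial epithelial cells were stimulated for 2 hours. The same Western blot was probed for PARP cleavage, total IκBα and phosphorylated IκBα.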

BMDM [11] = experiment: Inhibition of heat-killed Staphylococcus aureus-induced IL1-beta mRNA expression in mouse BMDM by Northern blot analysis; assay type: functional
Mus musculus [12] = species: Mus musculus; experiment: Inhibition of IKK activity in LPS-induced mouse BMDM assessed as reduction in phosphorylation of IkappaBalpha treated 2 hrs after LPS challenge measured up to 120 mins by immunoblot analysis
BMDM [13] = experiment: Inhibition of heat-killed Staphylococcus aureus-induced TNF mRNA expression in mouse BMDM by Northern blot analysis; assay type: functional, cell-based
BMDM [14] = experiment: Induction of c-jun mRNA expression in mouse BMDM at 50 uM after 2 hrs by Northern blot analysis; assay type: functional
THP-1 = experiment: Inhibition of LPS-induced IkappaBalpha expression in human THP1 cells measured up to 120 mins by Western blot analysis; assay type: functional, cell-based
WI-38 = experiment: Induction of apoptosis in TNF-stimulated human WI38 fibroblast assessed as PARP cleavage after 2 hrs by Western blot analysis; assay type: functional, cell-based; how it was run: as §1
MEF [15] = experiment: Inhibition of LPS-induced MCP-1 mRNA expression in MEF after 90 mins by Northern blot analysis; assay type: functional, cell-based; conditions: Mus musculus
MEF [16] = experiment: Effect on TNF-induced MCP1 mRNA expression in MEF by Northern blot analysis; assay type: functional, cell-based; conditions: Mus musculus
Mus musculus [17] = species: Mus musculus; experiment: Effect on IKK activity in LPS-induced mouse BMDM assessed as induction of phosphorylation of CREB treated 2 hrs after LPS challenge measured up to 120 mins by immunoblot analysis
Macrophage [18] = experiment: Inhibition of LPS-induced RANTES mRNA expression in mouse alveolar macrophages after 90 mins by Northern blot analysis; assay type: functional, cell-based
BMDM [19] = experiment: Inhibition of LPS-induced IRF-1 mRNA expression in mouse BMDM up to 3 hrs by Northern blot analysis; assay type: functional, cell-based
MEF [20] = experiment: Inhibition of TNF-induced RelA expression in mouse MEF up to 120 mins by Western blot analysis; assay type: functional, cell-based
PBMC = experiment: Inhibition of LPS-induced IkappaBalpha mRNA expression in human PBMC up to 50 uM by Northern blot analysis; assay type: functional, cell-based
[21] = biological target: T1, Inhibitor of nuclear factor kappa-B kinase subunit alpha (Homo sapiens); experiment: Inhibition of IkappaBalpha in human bronchial epithelial cells assessed after 2 hrs by Western blot analysis; assay type: cell-based; conditions: Epithelial cell; how it was run: as §1
MEF [22] = experiment: Effect on TNF-induced IkappaBalpha mRNA expression in MEF by Northern blot analysis; assay type: functional, cell-based; conditions: Mus musculus
Macrophage [23] = experiment: Inhibition of LPS-induced IL-12beta mRNA expression in mouse alveolar macrophages after 90 mins by Northern blot analysis; assay type: functional, cell-based
[24] = biological target: T2, MAP kinase p38 (Mus musculus); experiment: Inhibition of TNF-induced p38 phosphorylation in mouse MEF up to 120 mins by Western blot analysis
Mus musculus [25] = species: Mus musculus; experiment: Suppression of LPS-induced TNF expression in C57BL/6 transgenic mouse bearing IkappaBalpha-reporter after 2 hrs by luciferase reporter gene assay; assay type: functional, organism-based
How it was run: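 Animals received an injection of vehicle, LPS, C12, or LPS plus C12. Whole-animal bioluminescence was recorded 2 hours after injection as the read-out of reporter activity.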

MEF [26] = experiment: Inhibition of TNF-induced IkappaBalpha expression in mouse MEF up to 120 mins by Western blot analysis; assay type: functional, cell-based
BMDM [27] = experiment: Inhibition of LPS-induced IkBbeta degradation in mouse BMDM treated 2 hrs after LPS challenge measured up to 120 mins by Western blot analysis; assay type: functional, cell-based
MEF [28] = experiment: Effect on TNF-induced c-jun mRNA expression in MEF by Northern blot analysis; assay type: functional, cell-based; conditions: Mus musculus
Mus musculus [29] = species: Mus musculus; experiment: Inhibition of LPS-induced IKK activity in mouse BMDM assessed as GST-IkappaBalpha phosphorylation after 5 mins by immunoprecipitation kinase assay

Activity [3]: Active | Activity [4]: inactive | Activity (Mus musculus [5]): Active | Activity [10]: Active | Activity (Mus musculus [12]): Active | Activity (Mus musculus [17]): Active | Activity [21]: Active | Activity [24]: Active | Activity (Mus musculus [25]): Active | Activity (Mus musculus [29]): Active
Compound: CCCCCCCCCC(=O)CC(=O)N[C@H]1CCOC1=O
Activity (BMDM [1]): Active | Activity (Macrophage [2]): Dose-dependent effect | Activity (Epithelial cell): Active | Activity (Macrophage [6]): Dose-dependent effect | Activity (BMDM [7]): inactive | Activity (MEF [8]): Active | Activity (Macrophage [9]): Dose-dependent effect | Activity (BMDM [11]): Active | Activity (BMDM [13]): Active | Activity (BMDM [14]): Active | Activity (THP-1): Active | Activity (WI-38): Active | Activity (MEF [15]): Dose-dependent effect | Activity (MEF [16]): Active | Activity (Macrophage [18]): Dose-dependent effect | Activity (BMDM [19]): Dose-dependent effect | Activity (MEF [20]): Active | Activity (PBMC): Active | Activity (MEF [22]): Active | Activity (Macrophage [23]): Dose-dependent effect | Activity (MEF [26]): Active | Activity (BMDM [27]): Active | Activity (MEF [28]): Active
